# Laboratory results taken from ChEMBL document CHEMBL4689842, “EUbOPEN Chemogenomics Library wave 1” (2021).
# “And” between values parts separate entries of the source, which are not always exact repeats. Equal entries are not always repeated.
# System: Fibroblast
# Test: Multiplex assay against human fibroblast
# Type: toxicity, cell-based
# Summary of the method: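 Hoechst33342, BioTracker Green Microtubule Cytoskeleton Dye, MitoTracker Red and Annexin V Alexa Fluor 680 were added to live cells at seeding, and imaging on a CQ1 microscope at 37°C and 5% CO2 followed compound addition. Gating by CellPathfinder machine learning separated cells into Hoechst high-intensity objects or normal cells, then normal cells into healthy, pyknosed or fragmented nuclei, then pyknosed cells into mitotic or apoptotic. Per cents of healthy-nucleus cells are reported for the tubulin, mitochondrial-mass and membrane-permeability phenotypes.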
# [1] = 12 h, 1 µM, compound concentration 1 uM, replicate 1
# [2] = 12 h, 1 µM, compound concentration 1 uM, replicate 2
# [3] = 12 h, 10 µM, compound concentration 10 uM, replicate 1
# [4] = 12 h, 10 µM, compound concentration 10 uM, replicate 2
# [5] = 24 h, 1 µM, compound concentration 1 uM, replicate 1
# [6] = 24 h, 1 µM, compound concentration 1 uM, replicate 2
# [7] = 24 h, 10 µM, compound concentration 10 uM, replicate 1
# [8] = 24 h, 10 µM, compound concentration 10 uM, replicate 2
# [9] = 48 h, 10 µM, compound concentration 10 uM, replicate 1
# [10] = 48 h, 10 µM, compound concentration 10 uM, replicate 2
structure (smiles),measurement,setting,value
COCC(=O)NC/C=C/c1ccc2ncnc(Nc3ccc(Oc4ccc(C)nc4)c(C)c3)c2c1 [CP-724714],Population Apoptotic (%),[1],52% and 82%
same,Population Fragmented Nuclei (%),[1],30% and 25%
same,Population Healthy Nuclei (%),[1],51% and 59%
same,Population Hoechst High Intensity Objects (%),[1],14% and 12%
same,Population Membrane Permeable-Phenotype (%),[1],29% and 10%
same,Population Mitotic Cells (%),[1],47% and 17%
same,Population Normal (%),[1],85% and 87%
same,Population Pyknosed Nuclei (%),[1],18%
same,Total Cell Count,[1],245 and 254
same,Population Fragmented Nuclei (%),[2],50% and 54%
same,Population Healthy Nuclei (%),[2],33% and 20%
same,Population Hoechst High Intensity Objects (%),[2],27% and 42%
same,Population Membrane Permeable-Phenotype (%),[2],22% and 11%
same,Population Normal (%),[2],72% and 57%
same,Population Pyknosed Nuclei (%),[2],15% and 25%
same,Population Tubulin-Different-Phenotype (%),[2],22% and 44%
same,Total Cell Count,[2],73 and 76
same,Population Apoptotic (%),[3],51%
same,Population Fragmented Nuclei (%),[3],33%
same,Population Healthy Nuclei (%),[3],37%
same,Population Hoechst High Intensity Objects (%),[3],14%
same,Population Membrane Permeable-Phenotype (%),[3],14%
same,Population Mitochondria Different-Phenotype (%),[3],50%
same,Population Mitotic Cells (%),[3],48%
same,Population Normal (%),[3],85%
same,Population Pyknosed Nuclei (%),[3],29%
same,Population Tubulin-Different-Phenotype (%),[3],87%
same,Total Cell Count,[3],148
same,Population Apoptotic (%),[4],80%
same,Population Fragmented Nuclei (%),[4],18%
same,Population Healthy Nuclei (%),[4],63%
same,Population Hoechst High Intensity Objects (%),[4],11%
same,Population Membrane Permeable-Phenotype (%),[4],37%
same,Population Mitochondria Different-Phenotype (%),[4],94%
same,Population Mitotic Cells (%),[4],20%
same,Population Normal (%),[4],88%
same,Population Pyknosed Nuclei (%),[4],18%
same,Population Tubulin-Different-Phenotype (%),[4],100%
same,Total Cell Count,[4],62
same,Population Apoptotic (%),[5],58% and 59%
same,Population Fragmented Nuclei (%),[5],30% and 19%
same,Population Healthy Nuclei (%),[5],51% and 62%
same,Population Hoechst High Intensity Objects (%),[5],14% and 11%
same,Population Mitotic Cells (%),[5],41% and 40%
same,Population Normal (%),[5],85% and 88%
same,Population Pyknosed Nuclei (%),[5],17% and 18%
same,Total Cell Count,[5],243 and 259
same,Population Apoptotic (%),[6],37% and 77%
same,Population Fragmented Nuclei (%),[6],55% and 57%
same,Population Healthy Nuclei (%),[6],31% and 21%
same,Population Hoechst High Intensity Objects (%),[6],24% and 51%
same,Population Membrane Permeable-Phenotype (%),[6],16% and 11%
same,Population Mitochondria Different-Phenotype (%),[6],22% and 33%
same,Population Mitotic Cells (%),[6],62% and 22%
same,Population Normal (%),[6],75% and 48%
same,Population Pyknosed Nuclei (%),[6],13% and 21%
same,Total Cell Count,[6],77 and 86
same,Population Apoptotic (%),[7],57%
same,Population Fragmented Nuclei (%),[7],34%
same,Population Healthy Nuclei (%),[7],34%
same,Population Hoechst High Intensity Objects (%),[7],14%
same,Population Membrane Permeable-Phenotype (%),[7],16%
same,Population Mitochondria Different-Phenotype (%),[7],69%
same,Population Mitotic Cells (%),[7],42%
same,Population Normal (%),[7],85%
same,Population Pyknosed Nuclei (%),[7],30%
same,Population Tubulin-Different-Phenotype (%),[7],95%
same,Total Cell Count,[7],144
same,Population Apoptotic (%),[8],60%
same,Population Fragmented Nuclei (%),[8],16%
same,Population Healthy Nuclei (%),[8],54%
same,Population Hoechst High Intensity Objects (%),[8],11%
same,Population Membrane Permeable-Phenotype (%),[8],51%
same,Population Mitochondria Different-Phenotype (%),[8],96%
same,Population Mitotic Cells (%),[8],40%
same,Population Normal (%),[8],88%
same,Population Pyknosed Nuclei (%),[8],28%
same,Population Tubulin-Different-Phenotype (%),[8],100%
same,Total Cell Count,[8],60
same,Population Apoptotic (%),[9],77%
same,Population Fragmented Nuclei (%),[9],35%
same,Population Healthy Nuclei (%),[9],44%
same,Population Hoechst High Intensity Objects (%),[9],14%
same,Population Membrane Permeable-Phenotype (%),[9],10%
same,Population Mitochondria Different-Phenotype (%),[9],41%
same,Population Mitotic Cells (%),[9],22%
same,Population Normal (%),[9],85%
same,Population Pyknosed Nuclei (%),[9],20%
same,Population Tubulin-Different-Phenotype (%),[9],86%
same,Total Cell Count,[9],154
same,Population Apoptotic (%),[10],40%
same,Population Fragmented Nuclei (%),[10],34%
same,Population Healthy Nuclei (%),[10],61%
same,Population Hoechst High Intensity Objects (%),[10],8%
same,Population Membrane Permeable-Phenotype (%),[10],14%
same,Population Mitochondria Different-Phenotype (%),[10],34%
same,Population Mitotic Cells (%),[10],60%
same,Population Normal (%),[10],91%
same,Population Pyknosed Nuclei (%),[10],3%
same,Population Tubulin-Different-Phenotype (%),[10],94%
same,Total Cell Count,[10],163
Cn1nc(C(F)(F)F)cc1-c1cnc(N2CCc3cc(S(=O)(=O)Nc4c(F)cc(Cl)cc4F)cc(N4CCCC4=O)c32)nc1 [TP-020],Population Apoptotic (%),[1],69%
same,Population Fragmented Nuclei (%),[1],20%
same,Population Healthy Nuclei (%),[1],59%
same,Population Hoechst High Intensity Objects (%),[1],13%
same,Population Membrane Permeable-Phenotype (%),[1],35%
same,Population Mitochondria Different-Phenotype (%),[1],4%
same,Population Mitotic Cells (%),[1],30%
same,Population Normal (%),[1],86%
same,Population Pyknosed Nuclei (%),[1],20%
same,Population Tubulin-Different-Phenotype (%),[1],58%
same,Total Cell Count,[1],241
same,Population Apoptotic (%),[2],42%
same,Population Fragmented Nuclei (%),[2],56%
same,Population Healthy Nuclei (%),[2],26%
same,Population Hoechst High Intensity Objects (%),[2],34%
same,Population Membrane Permeable-Phenotype (%),[2],45%
same,Population Mitochondria Different-Phenotype (%),[2],18%
same,Population Mitotic Cells (%),[2],57%
same,Population Normal (%),[2],65%
same,Population Pyknosed Nuclei (%),[2],17%
same,Population Tubulin-Different-Phenotype (%),[2],72%
same,Total Cell Count,[2],63
same,Population Apoptotic (%),[3],65%
same,Population Fragmented Nuclei (%),[3],30%
same,Population Healthy Nuclei (%),[3],57%
same,Population Hoechst High Intensity Objects (%),[3],7%
same,Population Membrane Permeable-Phenotype (%),[3],13%
same,Population Mitochondria Different-Phenotype (%),[3],1%
same,Population Mitotic Cells (%),[3],35%
same,Population Normal (%),[3],92%
same,Population Pyknosed Nuclei (%),[3],11%
same,Population Tubulin-Different-Phenotype (%),[3],3%
same,Total Cell Count,[3],192
same,Population Apoptotic (%),[4],33%
same,Population Fragmented Nuclei (%),[4],62%
same,Population Healthy Nuclei (%),[4],28%
same,Population Hoechst High Intensity Objects (%),[4],41%
same,Population Membrane Permeable-Phenotype (%),[4],10%
same,Population Mitochondria Different-Phenotype (%),[4],0%
same,Population Mitotic Cells (%),[4],66%
same,Population Normal (%),[4],58%
same,Population Pyknosed Nuclei (%),[4],8%
same,Population Tubulin-Different-Phenotype (%),[4],10%
same,Total Cell Count,[4],60
same,Population Apoptotic (%),[5],51%
same,Population Fragmented Nuclei (%),[5],19%
same,Population Healthy Nuclei (%),[5],57%
same,Population Hoechst High Intensity Objects (%),[5],9%
same,Population Membrane Permeable-Phenotype (%),[5],25%
same,Population Mitochondria Different-Phenotype (%),[5],4%
same,Population Mitotic Cells (%),[5],48%
same,Population Normal (%),[5],90%
same,Population Pyknosed Nuclei (%),[5],23%
same,Population Tubulin-Different-Phenotype (%),[5],55%
same,Total Cell Count,[5],246
same,Population Apoptotic (%),[6],57%
same,Population Fragmented Nuclei (%),[6],57%
same,Population Healthy Nuclei (%),[6],26%
same,Population Hoechst High Intensity Objects (%),[6],36%
same,Population Membrane Permeable-Phenotype (%),[6],18%
same,Population Mitochondria Different-Phenotype (%),[6],27%
same,Population Mitotic Cells (%),[6],42%
same,Population Normal (%),[6],63%
same,Population Pyknosed Nuclei (%),[6],16%
same,Population Tubulin-Different-Phenotype (%),[6],27%
same,Total Cell Count,[6],66
same,Population Apoptotic (%),[7],42%
same,Population Fragmented Nuclei (%),[7],22%
same,Population Healthy Nuclei (%),[7],66%
same,Population Hoechst High Intensity Objects (%),[7],10%
same,Population Membrane Permeable-Phenotype (%),[7],7%
same,Population Mitochondria Different-Phenotype (%),[7],1%
same,Population Mitotic Cells (%),[7],57%
same,Population Normal (%),[7],89%
same,Population Tubulin-Different-Phenotype (%),[7],2%
same,Total Cell Count,[7],188
same,Population Apoptotic (%),[8],50%
same,Population Fragmented Nuclei (%),[8],52%
same,Population Healthy Nuclei (%),[8],35%
same,Population Hoechst High Intensity Objects (%),[8],38%
same,Population Membrane Permeable-Phenotype (%),[8],8%
same,Population Mitochondria Different-Phenotype (%),[8],0%
same,Population Mitotic Cells (%),[8],50%
same,Population Normal (%),[8],61%
same,Population Pyknosed Nuclei (%),[8],11%
same,Population Tubulin-Different-Phenotype (%),[8],25%
same,Total Cell Count,[8],55
